Test results: ChEMBL document CHEMBL1649574, “Prevalence and characterization of heterogeneous vancomycin-intermediate Staphylococcus aureus isolates from 14 cities in China” (2009)
In brackets after ≈: the same amount, converted by molar mass.

Experiments:
Assay type in all cases: functional
Staphylococcus aureus [1] = assay: Antimicrobial activity against SCCmec type II vancomycin-intermediate Staphylococcus aureus isolate b2k4781 by agar dilution method
In short: (§1)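 Agar-dilution MICs were measured on a subset of 200 blood MRSA isolates from China. Agents: oxacillin, rifampin, gentamicin, levofloxacin, erythromycin, vancomycin, teicoplanin, tigecycline, ceftobiprole and linezolid. Phenotype came from the PAP-AUC ratio of each isolate to S. aureus Mu3 (VSSA <0.9; hVISA 0.9 to 1.3; VISA ≥1.3), read on BHI agar with 0 to 8.0 mg/liter vancomycin after 48 h at 35°C.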

Staphylococcus aureus [2] = assay: Antimicrobial activity against SCCmec type III vancomycin-intermediate Staphylococcus aureus isolate bd4768 by agar dilution method; in short: as §1
Staphylococcus aureus [3] = assay: Antimicrobial activity against SCCmec type III vancomycin-intermediate Staphylococcus aureus isolate gz07030 by agar dilution method; in short: as §1
Staphylococcus aureus [4] = assay: Antimicrobial activity against SCCmec type III vancomycin-intermediate Staphylococcus aureus isolate b3k2345 by agar dilution method; in short: as §1
Staphylococcus aureus [5] = assay: Antimicrobial activity against SCCmec type III vancomycin-intermediate Staphylococcus aureus isolate gz06051 by agar dilution method; in short: as §1
Staphylococcus aureus [6] = assay: Antimicrobial activity against SCCmec type III vancomycin-intermediate Staphylococcus aureus isolate 15b52 by agar dilution method; in short: as §1
Staphylococcus aureus [7] = assay: Antimicrobial activity against SCCmec type III vancomycin-intermediate Staphylococcus aureus isolate b6k1642 by agar dilution method; in short: as §1
Staphylococcus aureus [8] = assay: Antimicrobial activity against SCCmec type II vancomycin-intermediate Staphylococcus aureus isolate 4sy32 by agar dilution method; in short: as §1
Staphylococcus aureus [9] = assay: Antimicrobial activity against SCCmec type III vancomycin-intermediate Staphylococcus aureus isolate gs07022 by agar dilution method; in short: as §1
Staphylococcus aureus [10] = assay: Antimicrobial activity against SCCmec type III vancomycin-intermediate Staphylococcus aureus isolate b6k7974 by agar dilution method; in short: as §1
Staphylococcus aureus [11] = assay: Antimicrobial activity against SCCmec type II vancomycin-intermediate Staphylococcus aureus isolate 6zjsau7 by agar dilution method; in short: as §1
Staphylococcus aureus [12] = assay: Antimicrobial activity against SCCmec type IV vancomycin-intermediate Staphylococcus aureus isolate 06b41 by agar dilution method; in short: as §1
Staphylococcus aureus [13] = assay: Antimicrobial activity against SCCmec type III vancomycin-intermediate Staphylococcus aureus isolate sh07043 by agar dilution method; in short: as §1
Staphylococcus aureus [14] = assay: Antimicrobial activity against SCCmec type III vancomycin-intermediate Staphylococcus aureus isolate b3k5923 by agar dilution method; in short: as §1
Staphylococcus aureus [15] = assay: Antimicrobial activity against SCCmec type III vancomycin-intermediate Staphylococcus aureus isolate b2k3421 by agar dilution method; in short: as §1
Staphylococcus aureus [16] = assay: Antimicrobial activity against SCCmec type II vancomycin-intermediate Staphylococcus aureus isolate sh06024 by agar dilution method; in short: as §1
Staphylococcus aureus [17] = assay: Antimicrobial activity against SCCmec type III vancomycin-intermediate Staphylococcus aureus isolate 13b16 by agar dilution method; in short: as §1
Staphylococcus aureus [18] = assay: Antimicrobial activity against SCCmec type III vancomycin-intermediate Staphylococcus aureus isolate b4k6307 by agar dilution method; in short: as §1
Staphylococcus aureus [19] = assay: Antimicrobial activity against SCCmec type III vancomycin-intermediate Staphylococcus aureus isolate b5k3578 by agar dilution method; in short: as §1
Staphylococcus aureus [20] = assay: Antimicrobial activity against SCCmec type II vancomycin-intermediate Staphylococcus aureus isolate 07b63 by agar dilution method; in short: as §1
Staphylococcus aureus [21] = assay: Antimicrobial activity against SCCmec type III vancomycin-intermediate Staphylococcus aureus isolate gz06040 by agar dilution method; in short: as §1
Staphylococcus aureus [22] = assay: Antimicrobial activity against SCCmec type III vancomycin-intermediate Staphylococcus aureus isolate 11b091 by agar dilution method; in short: as §1
Staphylococcus aureus [23] = assay: Antimicrobial activity against SCCmec type III vancomycin-intermediate Staphylococcus aureus isolate b5k3529 by agar dilution method; in short: as §1
Staphylococcus aureus [24] = assay: Antimicrobial activity against SCCmec type III vancomycin-intermediate Staphylococcus aureus isolate xa07029 by agar dilution method; in short: as §1
Staphylococcus aureus [25] = assay: Antimicrobial activity against SCCmec type II vancomycin-intermediate Staphylococcus aureus isolate 4sy39 by agar dilution method; in short: as §1
Staphylococcus aureus [26] = assay: Antimicrobial activity against SCCmec type III vancomycin-intermediate Staphylococcus aureus isolate 5zjsau3 by agar dilution method; in short: as §1
Staphylococcus aureus [27] = assay: Antimicrobial activity against SCCmec type III vancomycin-intermediate Staphylococcus aureus isolate zj07028 by agar dilution method; in short: as §1

Row | Compound | MIC (Staphylococcus aureus [1]) | MIC (Staphylococcus aureus [2]) | MIC (Staphylococcus aureus [3]) | MIC (Staphylococcus aureus [4]) | MIC (Staphylococcus aureus [5]) | MIC (Staphylococcus aureus [6]) | MIC (Staphylococcus aureus [7]) | MIC (Staphylococcus aureus [8]) | MIC (Staphylococcus aureus [9]) | MIC (Staphylococcus aureus [10]) | MIC (Staphylococcus aureus [11]) | MIC (Staphylococcus aureus [12]) | MIC (Staphylococcus aureus [13]) | MIC (Staphylococcus aureus [14]) | MIC (Staphylococcus aureus [15]) | MIC (Staphylococcus aureus [16]) | MIC (Staphylococcus aureus [17]) | MIC (Staphylococcus aureus [18]) | MIC (Staphylococcus aureus [19]) | MIC (Staphylococcus aureus [20]) | further results
1 | GENTAMICIN | > 256 µg/mL | 256 µg/mL | > 256 µg/mL | 128 µg/mL | 128 µg/mL | 256 µg/mL | > 256 µg/mL | 64 µg/mL | 8 µg/mL | 256 µg/mL | 256 µg/mL | 0.25 µg/mL | 128 µg/mL | 128 µg/mL | 128 µg/mL | 256 µg/mL | 256 µg/mL | 128 µg/mL | > 256 µg/mL | 64 µg/mL | MIC (Staphylococcus aureus [21]): 256 µg/mL; MIC (Staphylococcus aureus [22]): 256 µg/mL; MIC (Staphylococcus aureus [23]): > 256 µg/mL; MIC (Staphylococcus aureus [24]): 128 µg/mL; MIC (Staphylococcus aureus [25]): 64 µg/mL; MIC (Staphylococcus aureus [26]): > 256 µg/mL; MIC (Staphylococcus aureus [27]): > 256 µg/mL
2 | CC[C@H]1OC(=O)[C@H](C)[C@@H](O[C@H]2C[C@@](C)(OC)[C@@H](O)[C@H](C)O2)[C@H](C)[C@@H](O[C@@H]2O[C@H](C)C[C@H](N(C)C)[C@H]2O)[C@](C)(O)C[C@@H](C)C(=O)[C@H](C)[C@@H](O)[C@]1(C)O [ERYTHROMYCIN] | > 256 µg/mL | > 256 µg/mL | > 256 µg/mL | > 256 µg/mL | 0.25 µg/mL (≈ 0.341 µM) | 256 µg/mL (≈ 349 µM) | > 256 µg/mL | 1 µg/mL (≈ 1.36 µM) | > 256 µg/mL | > 256 µg/mL | > 256 µg/mL | 128 µg/mL (≈ 174 µM) | > 256 µg/mL | > 256 µg/mL | > 256 µg/mL | > 256 µg/mL | > 256 µg/mL | > 256 µg/mL | 2 µg/mL (≈ 2.73 µM) | > 256 µg/mL | MIC (Staphylococcus aureus [21]): > 256 µg/mL; MIC (Staphylococcus aureus [22]): > 256 µg/mL; MIC (Staphylococcus aureus [23]): > 256 µg/mL; MIC (Staphylococcus aureus [24]): > 256 µg/mL; MIC (Staphylococcus aureus [25]): 256 µg/mL (≈ 349 µM); MIC (Staphylococcus aureus [26]): > 256 µg/mL; MIC (Staphylococcus aureus [27]): > 256 µg/mL
3 | CC[C@H]1OC(=O)[C@H](C)[C@@H](O[C@H]2C[C@@](C)(OC)[C@@H](O)[C@H](C)O2)[C@H](C)[C@@H](O[C@@H]2O[C@H](C)C[C@H](N(C)C)[C@H]2O)[C@](C)(OC)C[C@@H](C)C(=O)[C@H](C)[C@@H](O)[C@]1(C)O [CLARITHROMYCIN] | 64 µg/mL (≈ 85.6 µM) | 64 µg/mL (≈ 85.6 µM) | 64 µg/mL (≈ 85.6 µM) | 64 µg/mL (≈ 85.6 µM) | 64 µg/mL (≈ 85.6 µM) | 16 µg/mL (≈ 21.4 µM) | 64 µg/mL (≈ 85.6 µM) | 32 µg/mL (≈ 42.8 µM) | 64 µg/mL (≈ 85.6 µM) | 64 µg/mL (≈ 85.6 µM) | > 64 µg/mL | 1 µg/mL (≈ 1.34 µM) | > 64 µg/mL | 64 µg/mL (≈ 85.6 µM) | 64 µg/mL (≈ 85.6 µM) | 32 µg/mL (≈ 42.8 µM) | 16 µg/mL (≈ 21.4 µM) | 16 µg/mL (≈ 21.4 µM) | 32 µg/mL (≈ 42.8 µM) | 64 µg/mL (≈ 85.6 µM) | MIC (Staphylococcus aureus [21]): 32 µg/mL (≈ 42.8 µM); MIC (Staphylococcus aureus [22]): > 64 µg/mL; MIC (Staphylococcus aureus [23]): 64 µg/mL (≈ 85.6 µM); MIC (Staphylococcus aureus [24]): 32 µg/mL (≈ 42.8 µM); MIC (Staphylococcus aureus [25]): 32 µg/mL (≈ 42.8 µM); MIC (Staphylococcus aureus [26]): 32 µg/mL (≈ 42.8 µM); MIC (Staphylococcus aureus [27]): 32 µg/mL (≈ 42.8 µM)
